{"source": "paper PMC4083110", "about": "(Molecular & Cellular Proteomics : MCP, 2014)", "key": {"SH2D1A SH2 domain": {"target": "SH2D1A SH2 domain (Homo sapiens, UniProt O60880)", "sequence (O60880 6-104 limits assumed)": "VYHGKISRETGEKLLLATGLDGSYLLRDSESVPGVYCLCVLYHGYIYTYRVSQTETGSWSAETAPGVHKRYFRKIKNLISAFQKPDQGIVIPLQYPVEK", "assay": "FP saturation binding", "settings": "result in words", "method_in_brief": "(§1)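 Multi-SH2 genes were used as tandem proteins that kept the linker residues. Automated high-throughput FP saturation binding was run against 178 synthetic phosphopeptides from RTK, GAB1 and androgen receptor tyrosine sites. Millipolarization readings were fitted to P_obs = Pmax·[Protein]/(K_D+[Protein]) by least squares regression to give K_D.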"}, "SH2D1B SH2 domain": {"target": "T1, SH2D1B SH2 domain (Homo sapiens, UniProt O14796)", "T1 sequence (O14796 5-101 limits assumed)": "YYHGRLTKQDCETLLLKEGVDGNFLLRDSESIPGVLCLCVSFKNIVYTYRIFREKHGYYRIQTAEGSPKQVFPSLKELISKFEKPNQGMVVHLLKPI", "assay": "FP saturation binding", "settings": "result in words", "method_in_brief": "as §1"}, "PLCG1 SH2 domains": {"target": "T2, PLCG1 SH2 domains (Homo sapiens, UniProt P19174)", "T2 sequence (P19174 550-756 limits assumed)": "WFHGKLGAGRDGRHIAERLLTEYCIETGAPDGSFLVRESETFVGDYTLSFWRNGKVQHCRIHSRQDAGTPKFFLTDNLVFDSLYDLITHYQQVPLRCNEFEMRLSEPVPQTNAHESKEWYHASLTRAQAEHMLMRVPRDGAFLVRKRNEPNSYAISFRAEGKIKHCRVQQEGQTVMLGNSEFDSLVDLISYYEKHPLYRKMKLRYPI", "assay": "FP saturation binding, construct not stated", "settings": "result in words", "method_in_brief": "as §1"}, "RASA1 SH2 domains": {"target": "T3, RASA1 SH2 domains (Homo sapiens, UniProt P20936)", "T3 sequence (P20936 181-441 limits assumed)": "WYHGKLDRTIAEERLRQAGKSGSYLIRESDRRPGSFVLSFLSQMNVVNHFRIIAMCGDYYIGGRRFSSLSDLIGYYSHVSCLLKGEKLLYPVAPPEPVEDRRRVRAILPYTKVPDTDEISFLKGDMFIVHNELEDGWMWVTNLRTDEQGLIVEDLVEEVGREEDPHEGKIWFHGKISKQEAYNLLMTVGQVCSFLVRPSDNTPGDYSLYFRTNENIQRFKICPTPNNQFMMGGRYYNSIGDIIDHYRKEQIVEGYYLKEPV", "assay": "FP saturation binding, construct not stated", "settings": "result in words", "method_in_brief": "as §1"}, "Shp2/PTPN11 SH2 domain": {"target": "T4, Shp2/PTPN11 SH2 domain (Homo sapiens, UniProt Q06124)", "T4 sequence (Q06124 2-593)": "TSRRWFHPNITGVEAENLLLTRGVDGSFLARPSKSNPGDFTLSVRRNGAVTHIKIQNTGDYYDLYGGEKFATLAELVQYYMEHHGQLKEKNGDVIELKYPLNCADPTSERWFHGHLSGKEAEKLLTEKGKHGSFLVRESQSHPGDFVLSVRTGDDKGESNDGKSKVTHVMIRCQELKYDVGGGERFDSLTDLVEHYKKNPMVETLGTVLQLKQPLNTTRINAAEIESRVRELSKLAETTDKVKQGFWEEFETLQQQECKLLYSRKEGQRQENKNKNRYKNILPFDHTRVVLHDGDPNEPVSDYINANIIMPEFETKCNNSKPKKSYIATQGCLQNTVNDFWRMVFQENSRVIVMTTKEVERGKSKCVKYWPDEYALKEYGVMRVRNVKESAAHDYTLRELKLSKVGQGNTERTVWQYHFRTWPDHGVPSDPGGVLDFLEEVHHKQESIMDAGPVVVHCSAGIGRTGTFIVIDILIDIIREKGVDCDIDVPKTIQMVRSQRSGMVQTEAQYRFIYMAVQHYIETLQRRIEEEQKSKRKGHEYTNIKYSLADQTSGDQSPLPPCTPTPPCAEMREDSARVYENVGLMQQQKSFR", "assay": "FP saturation binding, construct not stated", "settings": "result in words", "method_in_brief": "as §1"}, "[1]": {"system": "c-Src family kinase SH2 domains", "assay": "FP saturation binding, domain family", "parameters": "species or system human", "settings": "result in words", "method_in_brief": "as §1"}, "[2]": {"system": "tensin family SH2 domains", "assay": "FP saturation binding, domain family", "parameters": "species or system human", "settings": "result in words", "method_in_brief": "as §1"}, "SHC1 SH2 domain": {"target": "T5, SHC1 SH2 domain (Homo sapiens, UniProt P29353)", "T5 sequence (P29353 488-579 limits assumed)": "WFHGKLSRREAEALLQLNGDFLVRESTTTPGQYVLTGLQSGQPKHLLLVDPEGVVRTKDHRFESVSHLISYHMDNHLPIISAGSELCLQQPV", "assay": "FP saturation binding", "settings": "result in words", "method_in_brief": "(§2)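 Tandem SH2 proteins were kept with their linkers. Synthetic phosphotyrosine peptides were run in automated high-throughput FP saturation binding. Millipolarization was fitted to Pobs = Pmax·[Protein]/(KD+[Protein]) by least squares to give KD per protein/peptide pair.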"}, "[3]": {"target": "T6, SHC1 PTB domain (SHC1.PTB) (Homo sapiens, UniProt P29353)", "T6 sequence (P29353 156-339 limits assumed)": "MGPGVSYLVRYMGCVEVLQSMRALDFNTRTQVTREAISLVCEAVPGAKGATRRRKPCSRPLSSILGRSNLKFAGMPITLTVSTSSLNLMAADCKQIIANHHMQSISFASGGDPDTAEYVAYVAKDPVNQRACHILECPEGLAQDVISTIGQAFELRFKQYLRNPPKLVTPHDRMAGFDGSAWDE", "assay": "FP saturation binding", "settings": "result in words", "method_in_brief": "as §1"}, "CRK SH2 domain": {"target": "CRK SH2 domain (Homo sapiens, UniProt P46108)", "sequence (P46108 13-118 limits assumed)": "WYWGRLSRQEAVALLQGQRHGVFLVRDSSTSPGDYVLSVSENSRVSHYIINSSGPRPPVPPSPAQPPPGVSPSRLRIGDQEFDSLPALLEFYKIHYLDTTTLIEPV", "assay": "FP saturation binding", "settings": "result in words", "method_in_brief": "as §1"}, "CRKL SH2 domain": {"target": "CRKL SH2 domain (Homo sapiens, UniProt P46109)", "sequence (P46109 14-102 limits assumed)": "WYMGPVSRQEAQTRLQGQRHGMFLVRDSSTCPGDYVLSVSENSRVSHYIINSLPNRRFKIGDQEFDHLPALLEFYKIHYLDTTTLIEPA", "assay": "FP saturation binding", "settings": "result in words", "method_in_brief": "as §1"}, "GRB2 SH2 domain": {"target": "GRB2 SH2 domain (Homo sapiens, UniProt P62993)", "sequence (P62993 60-152 limits assumed)": "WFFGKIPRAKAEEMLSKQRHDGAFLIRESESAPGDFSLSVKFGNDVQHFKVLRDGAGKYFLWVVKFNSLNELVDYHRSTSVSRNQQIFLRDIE", "assay": "FP saturation binding", "settings": "result in words", "method_in_brief": "as §2"}, "GRAP2 SH2 domain": {"target": "GRAP2 SH2 domain (Homo sapiens, UniProt O75791)", "sequence (O75791 58-149 limits assumed)": "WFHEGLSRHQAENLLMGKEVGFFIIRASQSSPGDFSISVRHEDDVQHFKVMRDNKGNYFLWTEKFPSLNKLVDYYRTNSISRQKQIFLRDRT", "assay": "FP saturation binding", "settings": "result in words", "method_in_brief": "as §2"}, "[4]": {"system": "PIK3R-derived SH2 domains", "assay": "FP saturation binding, domain family", "parameters": "species or system human", "settings": "FP, result in words", "method_in_brief": "as §1"}, "PIK3R1 SH2 domains": {"target": "PIK3R1 SH2 domains (Homo sapiens, UniProt P27986)", "sequence (P27986 2-724)": "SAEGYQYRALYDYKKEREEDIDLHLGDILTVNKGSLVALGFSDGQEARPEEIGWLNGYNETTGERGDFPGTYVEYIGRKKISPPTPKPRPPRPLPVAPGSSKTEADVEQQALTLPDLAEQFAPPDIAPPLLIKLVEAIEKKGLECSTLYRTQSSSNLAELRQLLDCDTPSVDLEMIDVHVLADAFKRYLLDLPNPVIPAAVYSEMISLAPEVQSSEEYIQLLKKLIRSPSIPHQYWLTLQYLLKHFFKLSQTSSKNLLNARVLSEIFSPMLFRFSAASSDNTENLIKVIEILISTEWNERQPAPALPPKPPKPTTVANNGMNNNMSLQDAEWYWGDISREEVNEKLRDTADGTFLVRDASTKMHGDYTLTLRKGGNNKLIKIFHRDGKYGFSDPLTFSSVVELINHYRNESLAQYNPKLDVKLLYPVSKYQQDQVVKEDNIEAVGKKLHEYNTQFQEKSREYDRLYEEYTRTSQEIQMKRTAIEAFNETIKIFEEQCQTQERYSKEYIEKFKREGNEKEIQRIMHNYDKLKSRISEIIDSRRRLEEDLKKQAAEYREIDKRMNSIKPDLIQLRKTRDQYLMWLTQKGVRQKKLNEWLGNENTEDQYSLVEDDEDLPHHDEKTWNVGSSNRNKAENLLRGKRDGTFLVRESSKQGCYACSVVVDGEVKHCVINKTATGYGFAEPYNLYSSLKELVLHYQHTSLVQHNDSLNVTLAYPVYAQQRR", "assay": "FP saturation binding, construct not stated", "settings": "result in words", "method_in_brief": "as §1"}, "PIK3R3 SH2 domains": {"system": "PIK3R3 SH2 domains", "assay": "FP saturation binding, construct not stated", "parameters": "species or system human", "settings": "result in words", "method_in_brief": "as §1"}, "PLCG2 SH2 domains": {"target": "T7, PLCG2 SH2 domains (Homo sapiens, UniProt P16885)", "T7 sequence (P16885 532-735 limits assumed)": "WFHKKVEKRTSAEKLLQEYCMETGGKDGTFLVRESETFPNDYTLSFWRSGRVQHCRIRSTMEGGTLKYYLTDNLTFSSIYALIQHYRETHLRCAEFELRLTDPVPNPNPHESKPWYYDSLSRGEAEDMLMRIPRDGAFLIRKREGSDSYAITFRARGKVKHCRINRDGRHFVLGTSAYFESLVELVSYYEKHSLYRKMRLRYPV", "assay": "FP saturation binding, construct not stated", "settings": "result in words", "method_in_brief": "as §1"}}, "data": [{"substance": "CVAPXPSLLSSEd [c-Met Tyr(P)-1365]", "values": [{"measurement": "recruitment of SH2D1A SH2 domain", "setting": "SH2D1A SH2 domain", "value": "interactions"}, {"measurement": "recruitment of SH2D1B SH2 domain", "setting": "SH2D1B SH2 domain", "value": "interactions"}, {"measurement": "recruitment of PLCG1 SH2 domains", "setting": "PLCG1 SH2 domains", "value": "interactions"}, {"measurement": "recruitment of RASA1 SH2 domains", "setting": "RASA1 SH2 domains", "value": "interactions"}, {"measurement": "recruitment of Shp2/PTPN11 SH2 domain", "setting": "Shp2/PTPN11 SH2 domain", "value": "recruit"}, {"measurement": "recruitment of c-Src family kinase SH2 domains", "setting": "[1]", "value": "interactions"}, {"measurement": "recruitment of tensin family SH2 domains", "setting": "[2]", "value": "interactions"}]}, {"substance": "DITVXLLQGRRLd [c-Met Tyr(P)-1295]", "values": [{"measurement": "recruitment of Shp2/PTPN11 SH2 domain", "setting": "Shp2/PTPN11 SH2 domain", "value": "recruit"}]}, {"substance": "DPQDXLLLINCQd [GAB1 Tyr(P)-183]", "values": [{"measurement": "interaction with SHC1 SH2 domain", "setting": "SHC1 SH2 domain", "value": "interactions were identified"}, {"measurement": "interaction with SHC1 PTB domain", "setting": "[3]", "value": "interactions were observed"}]}, {"substance": "DRIFXLVADSEEd [GAB1 Tyr(P)-95]", "values": [{"measurement": "recruitment of CRK SH2 domain", "setting": "CRK SH2 domain", "value": "CRK SH2 domain recruitment"}, {"measurement": "interaction with SHC1 SH2 domain", "setting": "SHC1 SH2 domain", "value": "interactions were identified"}]}, {"substance": "DSSLXNLPRSYSd [GAB1 Tyr(P)-259]", "values": [{"measurement": "recruitment of CRK SH2 domain", "setting": "CRK SH2 domain", "value": "no CRK SH2 domain interactions"}, {"measurement": "recruitment of CRKL SH2 domain", "setting": "CRKL SH2 domain", "value": "CRKL SH2 domain interactions"}]}, {"substance": "DVWSXGIFLWELd [c-Kit Tyr(P)-855]", "values": [{"measurement": "recruitment of CRK SH2 domain", "setting": "CRK SH2 domain", "value": "recruited"}, {"measurement": "recruitment of tensin family SH2 domains", "setting": "[2]", "value": "recruited"}]}, {"substance": "EAALXKNLLHSKd [c-Kit Tyr(P)-703]", "values": [{"measurement": "recruitment of GRB2 SH2 domain", "setting": "GRB2 SH2 domain", "value": "detectably recruited"}, {"measurement": "recruitment of GRAP2 SH2 domain", "setting": "GRAP2 SH2 domain", "value": "detectably recruited"}]}, {"substance": "ERVDXVVVDQQKd [GAB1 Tyr(P)-689]", "values": [{"measurement": "interaction with SHC1 SH2 domain", "setting": "SHC1 SH2 domain", "value": "interactions were identified"}, {"measurement": "recruitment of SH2D1B SH2 domain", "setting": "SH2D1B SH2 domain", "value": "able to recruit"}, {"measurement": "recruitment of PIK3R (PI3KR) SH2 domains", "setting": "[4]", "value": "able to recruit"}, {"measurement": "recruitment of PLCG1 SH2 domains", "setting": "PLCG1 SH2 domains", "value": "able to recruit"}, {"measurement": "recruitment of Shp2/PTPN11 SH2 domain", "setting": "Shp2/PTPN11 SH2 domain", "value": "unable to recruit"}, {"measurement": "recruitment of c-Src family kinase SH2 domains", "setting": "[1]", "value": "able to recruit"}]}, {"substance": "EYCCXGDLLNFLd [c-Kit Tyr(P)-675]", "values": [{"measurement": "recruitment of CRK SH2 domain", "setting": "CRK SH2 domain", "value": "recruited"}, {"measurement": "recruitment of c-Src family kinase SH2 domains", "setting": "[1]", "value": "recruited"}]}, {"substance": "FENSXIFDINTId [GAB1 Tyr(P)-83]", "values": [{"measurement": "interaction with SHC1 SH2 domain", "setting": "SHC1 SH2 domain", "value": "interactions were identified"}, {"measurement": "interaction with SHC1 PTB domain", "setting": "[3]", "value": "interactions were observed"}]}, {"substance": "IGEHXVHVNATYd [c-Met Tyr(P)-1349]", "values": [{"measurement": "recruitment of SH2D1B SH2 domain", "setting": "SH2D1B SH2 domain", "value": "moderate affinity"}, {"measurement": "recruitment of PLCG1 SH2 domains", "setting": "PLCG1 SH2 domains", "value": "moderate affinity"}]}, {"substance": "KLKRXAWKRRWFd [GAB1 Tyr(P)-24]", "values": [{"measurement": "recruitment of CRK SH2 domain", "setting": "CRK SH2 domain", "value": "CRK SH2 domain recruitment"}, {"measurement": "interaction with SHC1 PTB domain", "setting": "[3]", "value": "interactions were observed"}]}, {"substance": "LDENXVPMNPNSd [GAB1 Tyr(P)-447]", "values": [{"measurement": "recruitment of PIK3R1", "setting": "PIK3R1 SH2 domains", "value": "confirmed"}, {"measurement": "recruitment of PIK3R3", "setting": "PIK3R3 SH2 domains", "value": "high affinity"}]}, {"substance": "LPIDXYFPPQKTd [AR Tyr(P)-551]", "values": [{"measurement": "recruitment of PLCG1 SH2 domains", "setting": "PLCG1 SH2 domains", "value": "recruitment sites"}, {"measurement": "recruitment of PLCG2 SH2 domains", "setting": "PLCG2 SH2 domains", "value": "recruitment sites"}]}]}
